Results as given in ChEMBL document CHEMBL4184138 (Bioorg Med Chem Lett, 2017).
Active and inactive are the calls of the source. The rule behind the calls is not given here.

Assays:
Mus musculus [1] = assay: Antinociceptive activity in Kunming mouse assessed as increase in latency to withdrawal by measuring AUC at 20 nmol/kg, i.c.v measured up to 45 mins post dose by tail-flick test; assay type: functional, organism-based; set-up: dose 20 nmol/kg, time < 0.75 hr
Method in brief: (§1)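 Mouse tail-flick test. A single fixed dose was given, either 20 nmol/kg i.c.v. or 10 mg/kg s.c. Antinociception was followed as a time course, and the area under the effect-time curve (A.U.C) was calculated.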

Mu-type opioid receptor = Mu-type opioid receptor (Rattus norvegicus, UniProt P33535); assay: Displacement of [3H]-DAMGO from mu opioid receptor in Wistar rat brain membranes preincubated for 1 hr measured after 1hr by scintillation counting method; assay type: cell membranes, Membrane
Mu-type opioid receptor, sequence (P33535 whole entry): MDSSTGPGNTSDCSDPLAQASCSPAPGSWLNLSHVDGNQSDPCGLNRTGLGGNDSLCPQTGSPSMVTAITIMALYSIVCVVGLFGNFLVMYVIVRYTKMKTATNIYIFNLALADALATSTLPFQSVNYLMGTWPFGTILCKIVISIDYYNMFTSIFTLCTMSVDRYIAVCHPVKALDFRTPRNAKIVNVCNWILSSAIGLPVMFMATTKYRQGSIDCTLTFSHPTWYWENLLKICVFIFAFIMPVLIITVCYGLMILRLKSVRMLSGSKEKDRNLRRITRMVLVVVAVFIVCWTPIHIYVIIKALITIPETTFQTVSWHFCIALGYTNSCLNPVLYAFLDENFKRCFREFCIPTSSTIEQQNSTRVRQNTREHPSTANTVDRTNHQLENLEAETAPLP
Method in brief: (§2)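 Opioid receptor binding done on rat brain membranes. Affinity values are given as mean ± SEM of 8-12 measurements.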

[2] = Half life in Kunming mouse 15% brain homogenate at 500 uM by RP-HPLC analysis; assay type: ADME, tissue-based
Method in brief: (§3)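 Peptide stability was measured by incubation in 15% mouse brain homogenate or in mouse plasma, and the half-life was determined for each matrix.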

Mus musculus [3] = assay: Antinociceptive activity in Kunming mouse assessed as increase in latency to withdrawal by measuring AUC at 10 mg/kg, sc measured up to 45 mins post dose by tail-flick test; assay type: functional, organism-based; set-up: dose 10 mg/kg, time < 0.75 hr; method in brief: as §1
[4] = Half life in Kunming mouse plasma at 500 uM by RP-HPLC analysis; assay type: ADME, cell-free; method in brief: as §3
[5] = molecular target: Delta-type opioid receptor (Rattus norvegicus, UniProt P33533); assay: Displacement of [3H]-DPDPE from delta opioid receptor in Wistar rat brain membranes preincubated for 3 hrs measured after 1 hr by scintillation counting method; assay type: cell membranes, Membrane; method in brief: as §2
Delta-type opioid receptor, sequence (P33533 whole entry): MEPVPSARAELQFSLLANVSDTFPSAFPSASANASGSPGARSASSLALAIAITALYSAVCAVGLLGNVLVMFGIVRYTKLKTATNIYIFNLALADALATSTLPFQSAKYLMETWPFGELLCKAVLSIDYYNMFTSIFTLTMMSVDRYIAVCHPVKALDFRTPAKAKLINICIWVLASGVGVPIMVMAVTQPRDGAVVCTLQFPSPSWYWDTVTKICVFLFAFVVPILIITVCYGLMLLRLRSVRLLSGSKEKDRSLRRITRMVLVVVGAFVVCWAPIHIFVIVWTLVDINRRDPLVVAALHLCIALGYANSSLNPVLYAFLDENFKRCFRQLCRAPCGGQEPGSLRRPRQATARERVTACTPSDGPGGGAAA

Rattus norvegicus = species: Rattus norvegicus; assay: Selectivity ratio of Ki from delta opioid receptor in Wistar rat brain membranes to Ki from mu opioid receptor in Wistar rat brain membranes; assay type: cell membranes
Mus musculus [6] = assay: Antinociceptive activity in Kunming mouse assessed as increase in latency to withdrawal at 10 mg/kg, sc measured up to 5 to 45 mins post dose in presence of opioid antagonist naloxone by tail-flick test; assay type: functional, organism-based

Row | SMILES | AUC (Mus musculus [1]) | Ki (Mu-type opioid receptor) [µM] | half-life at 500 µM [2] [h] | AUC (Mus musculus [3]) | half-life at 500 µM [4] [h] | Ki [5] [µM] | Ratio Ki (Rattus norvegicus) | Activity (Mus musculus [6])
1 | C[C@@H](NC(=O)[C@@H](N)Cc1ccc(O)cc1)C(=O)NCC(=O)N[C@@H](Cc1c[nH]c2ccccc12)C(=O)N[C@@H](Cc1ccccc1)C(N)=O | 336 | 0.0133 | 3.66 | 304 | 2.51 | 4.05 | 305 | –
2 | C[C@@H](NC(=O)[C@@H](N)Cc1ccc(O)cc1)C(=O)NCC(=O)N[C@@H](Cc1c[nH]c2ccccc12)C(=O)N[C@@H](Cc1ccc(Cl)cc1)C(N)=O | 246 | 0.0077 | 4.2 | 570 | 2.84 | 4.06 | 528 | –
3 | NC(=O)[C@H](Cc1ccccc1)NC(=O)[C@H](Cc1c[nH]c2ccccc12)NC(=O)[C@@H]1CCCN1C(=O)[C@@H](N)Cc1ccc(O)cc1 | 271 | – | – | 693 | – | – | – | –
4 | C[C@@H](NC(=O)[C@H](Cc1ccc(O)cc1)NC(=N)N)C(=O)NCC(=O)N[C@@H](Cc1c[nH]c2ccccc12)C(=O)N[C@@H](Cc1ccccc1)C(N)=O | 1160 | 0.00181 | 7.4 | 631 | 4.08 | 3.87 | 2140 | –
5 | C[C@@H](NC(=O)[C@H](Cc1ccc(O)cc1)NC(=N)N)C(=O)NCC(=O)N[C@@H](Cc1c[nH]c2ccccc12)C(=O)N[C@@H](Cc1ccc(Cl)cc1)C(N)=O | 650 | 0.0032 | 7.25 | 1400 | 4.73 | 2.03 | 635 | inactive
